The target of experiment [1] is T1, heteromeric CNGA3+CNGB3 channels (Homo sapiens, UniProt Q16281+Q9NQW8).
T1 sequence (Q16281 1-694): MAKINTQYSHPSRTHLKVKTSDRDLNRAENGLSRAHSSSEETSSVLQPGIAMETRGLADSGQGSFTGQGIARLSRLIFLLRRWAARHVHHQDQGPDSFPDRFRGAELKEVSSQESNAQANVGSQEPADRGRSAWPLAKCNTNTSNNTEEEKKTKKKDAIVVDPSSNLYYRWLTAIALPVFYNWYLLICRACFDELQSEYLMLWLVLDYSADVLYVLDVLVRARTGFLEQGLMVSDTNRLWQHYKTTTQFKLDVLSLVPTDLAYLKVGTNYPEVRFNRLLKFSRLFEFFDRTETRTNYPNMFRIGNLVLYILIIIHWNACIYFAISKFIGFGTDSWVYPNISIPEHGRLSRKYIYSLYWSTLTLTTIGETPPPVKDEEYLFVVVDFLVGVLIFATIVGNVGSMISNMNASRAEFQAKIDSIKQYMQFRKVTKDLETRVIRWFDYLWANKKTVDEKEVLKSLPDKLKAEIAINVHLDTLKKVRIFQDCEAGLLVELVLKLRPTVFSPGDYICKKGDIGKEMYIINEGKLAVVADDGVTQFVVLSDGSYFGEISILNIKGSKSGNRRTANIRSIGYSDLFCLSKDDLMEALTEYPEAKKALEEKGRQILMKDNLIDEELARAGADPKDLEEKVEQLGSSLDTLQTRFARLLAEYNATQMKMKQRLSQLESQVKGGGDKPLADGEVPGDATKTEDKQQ
T1 sequence (Q9NQW8 1-809): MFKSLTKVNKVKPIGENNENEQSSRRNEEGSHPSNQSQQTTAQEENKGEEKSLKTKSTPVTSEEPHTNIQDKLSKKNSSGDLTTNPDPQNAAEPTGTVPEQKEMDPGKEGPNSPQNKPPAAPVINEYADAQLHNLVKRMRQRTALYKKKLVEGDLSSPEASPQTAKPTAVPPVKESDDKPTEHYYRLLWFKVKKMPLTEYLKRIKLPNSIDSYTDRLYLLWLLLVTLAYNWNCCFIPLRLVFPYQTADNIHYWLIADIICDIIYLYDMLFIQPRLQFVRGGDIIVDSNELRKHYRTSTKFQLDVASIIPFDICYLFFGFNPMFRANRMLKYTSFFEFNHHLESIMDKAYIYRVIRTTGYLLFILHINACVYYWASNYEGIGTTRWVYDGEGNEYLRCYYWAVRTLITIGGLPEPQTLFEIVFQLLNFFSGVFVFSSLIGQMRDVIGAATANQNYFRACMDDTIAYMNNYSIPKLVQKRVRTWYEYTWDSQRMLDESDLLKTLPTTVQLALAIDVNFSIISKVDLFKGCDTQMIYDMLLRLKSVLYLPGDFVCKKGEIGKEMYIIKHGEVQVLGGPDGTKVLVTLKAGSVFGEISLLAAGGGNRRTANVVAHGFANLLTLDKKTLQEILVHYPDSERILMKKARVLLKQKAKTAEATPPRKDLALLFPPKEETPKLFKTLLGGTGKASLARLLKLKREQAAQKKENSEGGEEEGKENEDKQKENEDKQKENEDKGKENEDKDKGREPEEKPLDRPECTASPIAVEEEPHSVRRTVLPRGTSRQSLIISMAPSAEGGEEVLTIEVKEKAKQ
Briefly: Inside-out patch clamp, heteromeric CNGA3+CNGB3. It is filed as biochemical. In general terms: The patch-clamp technique gives a direct electrical read-out from membranes.

The target in experiment [2] is T2, A3-N7R-A,RR-QQ+B3 channels (Homo sapiens, UniProt Q16281+Q9NQW8, R101A/R103A/R643Q/R646Q/R72A/R75A/R81A/R82A/R86A).
T2 sequence (Q16281 1-694 R72A/R75A/R81A/R82A/R86A/R101A/R103A/R643Q/R646Q): T1 sequence (Q16281 1-694) with R72A, R75A, R81A, R82A, R86A, R101A, R103A, R643Q, R646Q
T2 sequence (Q9NQW8 1-809): T1 sequence (Q9NQW8 1-809)
Briefly: Inside-out patch clamp, A3-N7R-A,RR-QQ+B3. The format is biochemical. Conditions: 10 µM PIP2 or 1 µM PIP3. An outline of the steps: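 Subunit cRNAs (~20 ng, B in excess over A) injected into stage IV Xenopus oocytes; inside-out patches 2–7 d later, 20–22°C, symmetric 130 mM NaCl, 0.2 mM EDTA, 3 mM Hepes pH 7.2. Heteromer formation checked by 25 µM l-cis-diltiazem with 1 mM cGMP. diC8 phosphoinositides applied intracellularly in phosphatase-inhibitor cocktail. cGMP dose–response at +80 mV, leak-subtracted, Hill fit before/after for K1/2; mean ± SEM.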

In experiment [3] the target is T3, CNGA3 P99L, A105P (PA-LP) channels (Homo sapiens, UniProt Q16281, A105P/P99L).
T3 sequence (Q16281 1-694 P99L/A105P): T1 sequence (Q16281 1-694) with P99L, A105P
Briefly: Inside-out patch clamp, CNGA3 P99L, A105P. It is filed as biochemical. Conditions: after PIP3 or PIP2 application.

The target of another experiment is CNGA1 homomeric channels (Bos taurus, UniProt Q00194). Briefly: Inside-out patch clamp, homomeric CNGA1. It is filed as biochemical, bovine. Conditions: PIP3 or PIP2 application.
Sequence of CNGA1 homomeric channels (Q00194 whole entry): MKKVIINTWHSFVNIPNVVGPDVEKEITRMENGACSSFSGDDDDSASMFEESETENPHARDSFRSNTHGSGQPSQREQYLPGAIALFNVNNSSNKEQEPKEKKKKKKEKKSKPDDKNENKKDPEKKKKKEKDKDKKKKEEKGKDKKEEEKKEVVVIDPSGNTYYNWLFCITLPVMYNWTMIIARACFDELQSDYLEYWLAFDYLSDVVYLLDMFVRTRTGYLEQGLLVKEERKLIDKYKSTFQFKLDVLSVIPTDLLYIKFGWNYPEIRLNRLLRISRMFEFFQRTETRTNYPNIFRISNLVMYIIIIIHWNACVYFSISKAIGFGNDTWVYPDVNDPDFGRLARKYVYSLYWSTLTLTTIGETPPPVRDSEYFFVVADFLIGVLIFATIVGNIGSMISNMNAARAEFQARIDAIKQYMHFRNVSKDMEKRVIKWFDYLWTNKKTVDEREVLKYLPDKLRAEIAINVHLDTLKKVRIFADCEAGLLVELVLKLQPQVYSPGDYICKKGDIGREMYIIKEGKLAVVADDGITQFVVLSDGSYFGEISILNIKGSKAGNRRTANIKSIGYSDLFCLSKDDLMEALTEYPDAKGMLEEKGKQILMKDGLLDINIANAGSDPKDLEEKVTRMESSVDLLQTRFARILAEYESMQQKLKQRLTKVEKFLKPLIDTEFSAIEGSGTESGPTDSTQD
Experiment [4] concerns the target T4, human CNGA3 wild-type homomeric channels (Homo sapiens, UniProt Q16281).
T4 sequence (Q16281 1-694): T1 sequence (Q16281 1-694)
Nature of the experiment: Inside-out patch clamp, homomeric CNGA3 wild type expressed in X. laevis oocytes. The format is biochemical.

The test system of the next experiment is CNG channels. Conditions: ref Fodor et al., 1997; cited from earlier work.
Where [5] appears, read: mean, after 1 µM PIP3 or 10 µM PIP2.
[6] abbreviates: representative patch, after PIP3 or PIP2.

Numbering of substitutions follows the chain as printed.

As for “phosphatidylinositol (4,5)-biphosphate [PIP2]”, the “effect on currents elicited by 5 µM cGMP” value in experiment [1] (1 µM PIP3 or 10 µM PIP2) was “attenuated the currents”. For the same compound, the “Imax cAMP/cGMP after phosphoinositide” value in experiment [1] (after PIP2 or PIP3 application) is 0.27 ± 0.02. For the same compound, the figures for the “Hill coefficient h after phosphoinositide” value in experiment [1] (setting [5]), in experiment [1] (setting [6]) and in experiment [3] were 1.6, 1.6 and 1.7, respectively. The “K1/2 cGMP after phosphoinositide” value in experiment [1] (setting [5]) was determined as 23.4 ± 1.8 µM; in experiment [1] (setting [6]), 24.5 µM; in experiment [3], 8.7 ± 0.4 µM. Further, the “Imax cGMP compared with initial values” in experiment [1] (saturating cGMP, after 1 µM PIP3 or 10 µM PIP2) is on record as 85.3 ± 3.7%. The “regulation of apparent cGMP affinity” value in experiment [2] is “insensitive to regulation”. Also, the “effect on relative cAMP efficacy” value at CNGA1 homomeric channels is “decreased relative cAMP efficacy”. In addition, the “effect on maximal cGMP current” value in experiment [4] (1 mM cGMP) is on record as “not significantly altered”. Moreover, the “K1/2 cAMP after phosphoinositide” value in experiment [4] (apparent cAMP affinity after PIP3 or PIP2 application) is reported as 1.13 ± 0.04 mM.
As to poly-lysine, the “Imax cAMP/cGMP after poly-lysine” value in experiment [4] (poly-lysine applied to control patches (no exogenous PIPn)) was determined as 0.10 ± 0.01.
Turning to `C=C1[C@@H](C)[C@H]2[C@H](Cc3ccccc3)NC(=O)[C@]23[C@H](OC(C)=O)/C=C/[C@@](C)(O)C(=O)[C@@H](C)C/C=C/[C@H]3[C@@H]1O` [cyto D, cytochalasin D], the “effect on cAMP efficacy” value in experiment [4] (10 µM cyto D applied to inside-out patches) was “decrease in cAMP efficacy”.
For the compound `CCCCNc1ccc(C(=O)OCCN(C)C)cc1` [tetracaine], in the experiment with CNG channels, the “greater affinity for closed compared with open channels” value is reported as ~1,000 fold.

Source of the values: paper PMC3607822 (The Journal of General Physiology, 2013).
